In ChEMBL document CHEMBL4038305, “Benzoxaborole Antimalarial Agents. Part 5. Lead Optimization of Novel Amide Pyrazinyloxy Benzoxaboroles and Identification of a Preclinical Candidate” (J Med Chem, 2017):

What was measured:
Plasmodium falciparum [1] = test: Antimalarial activity against chloroquine-sensitive Plasmodium falciparum 3D7 infected in human erythrocytes assessed as reduction in [3H]-hypoxanthine incorporation preincubated for 24 hrs followed by [3H]-hypoxanthine addition measured after 24 hrs by scintillation counting method; assay type: functional, cell-based
Summary of the method: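 P. falciparum 3D7 cultures were exposed to the compound for 48 h, with atovaquone as the reference control. IC50 was taken from three replicates.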

Plasmodium falciparum [2] = test: Antimalarial activity against chloroquine-resistant Plasmodium falciparum W2 infected in human erythrocytes after 48 hrs by YOYO-1 dye based flow cytometric analysis; assay type: functional, cell-based; conditions: W2, 48 h
Summary of the method: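 P. falciparum W2 cultures were exposed to the compound for 48 h, with artemisinin and chloroquine as reference controls. IC50 was taken from two independent replicates.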

Structure (SMILES)	IC50 (Plasmodium falciparum [1])	IC50 (Plasmodium falciparum [2])
CCC[C@@H](CO)NC(=O)c1cnc(Oc2ccc3c(c2C)B(O)OC3)cn1	715 nM	297 nM
Cc1c(Oc2cnc(C(=O)NC3(CO)CC3)cn2)ccc2c1B(O)OC2	1500 nM	2010 nM
Cc1c(Oc2cnc(C(=O)N[C@@H]3CCC[C@H]3O)cn2)ccc2c1B(O)OC2	245 nM	133 nM
Cc1c(Oc2cnc(C(=O)N[C@H](C)C(C)(C)O)cn2)ccc2c1B(O)OC2	374 nM	265 nM
CCC[C@@H](NC(=O)c1cnc(Oc2ccc3c(c2C)B(O)OC3)cn1)C(C)(C)O	553 nM	260 nM
CSC[C@H](CO)NC(=O)c1cnc(Oc2ccc3c(c2C)B(O)OC3)cn1	74 nM	37 nM
CCCC[C@H](CO)NC(=O)c1cnc(Oc2ccc3c(c2C)B(O)OC3)cn1	215 nM	84.9 nM
Cc1c(Oc2cnc(C(=O)N[C@H](CO)CC(F)(F)F)cn2)ccc2c1B(O)OC2	31 nM	350 nM
Cc1c(Oc2cnc(C(=O)N[C@H](CO)C(C)C)cn2)ccc2c1B(O)OC2	1990 nM	774 nM
Cc1c(Oc2cnc(C(=O)NCC(C)O)cn2)ccc2c1B(O)OC2 (centres undefined)	1100 nM	1280 nM
Cc1c(Oc2cnc(C(=O)N3CCNC[C@@H]3CO)cn2)ccc2c1B(O)OC2	151 nM	103 nM
Cc1c(Oc2cnc(C(=O)N[C@H](CO)C3CC3)cn2)ccc2c1B(O)OC2	1090 nM	643 nM
Cc1c(Oc2cnc(C(=O)N[C@@H](C)C(C)(C)O)cn2)ccc2c1B(O)OC2	327 nM	202 nM
Cc1c(Oc2cnc(C(=O)N(C)CCO)cn2)ccc2c1B(O)OC2	437 nM	262 nM
Cc1c(Oc2cnc(C(=O)N[C@H](C)CO)cn2)ccc2c1B(O)OC2	848 nM	944 nM
Cc1c(Oc2cnc(C(=O)N3CCC(C)(O)C3)cn2)ccc2c1B(O)OC2 (centres undefined)	314 nM	139 nM
Cc1c(Oc2cnc(C(=O)N[C@@H](C)CO)cn2)ccc2c1B(O)OC2	808 nM	844 nM
CC[C@@H](NC(=O)c1cnc(Oc2ccc3c(c2C)B(O)OC3)cn1)C(C)(C)O	222 nM	91.8 nM
Cc1c(Oc2cnc(C(=O)NC(C)C(C)O)cn2)ccc2c1B(O)OC2 (centres undefined)	1460 nM	513 nM

Structure (SMILES)	IC50 (Plasmodium falciparum [1])	IC50 (Plasmodium falciparum [2])
COC[C@H](CO)NC(=O)c1cnc(Oc2ccc3c(c2C)B(O)OC3)cn1	796 nM	455 nM
Cc1c(Oc2cnc(C(=O)NC(C)(C)CO)cn2)ccc2c1B(O)OC2	425 nM	290 nM
Cc1c(Oc2cnc(C(=O)N[C@@H](CO)c3ccccc3)cn2)ccc2c1B(O)OC2	161 nM	103 nM
Cc1c(Oc2cnc(C(=O)N[C@H](CO)CCC(F)(F)F)cn2)ccc2c1B(O)OC2	959 nM	352 nM
Cc1c(Oc2cnc(C(=O)NCC(C)(C)O)cn2)ccc2c1B(O)OC2	554 nM	334 nM
CCC[C@H](CO)N(C)C(=O)c1cnc(Oc2ccc3c(c2C)B(O)OC3)cn1	252 nM	48.1 nM
Cc1c(Oc2cnc(C(=O)N[C@@H](CO)Cc3ccccc3)cn2)ccc2c1B(O)OC2	505 nM	115 nM
Cc1c(Oc2cnc(C(=O)N[C@@H](CO)C3CC3)cn2)ccc2c1B(O)OC2	587 nM	492 nM
Cc1c(Oc2cnc(C(=O)N[C@H]3CCC[C@@H]3O)cn2)ccc2c1B(O)OC2	537 nM	149 nM
CCC[C@H](NC(=O)c1cnc(Oc2ccc3c(c2C)B(O)OC3)cn1)C(C)(C)O	217 nM	129 nM
CC[C@@H](CO)NC(=O)c1cnc(Oc2ccc3c(c2C)B(O)OC3)cn1	801 nM	704 nM
Cc1c(Oc2cnc(C(=O)N[C@@H](CO)CS(C)(=O)=O)cn2)ccc2c1B(O)OC2	472 nM	180 nM
Cc1c(Oc2cnc(C(=O)N3CCNC[C@H]3CO)cn2)ccc2c1B(O)OC2	171 nM	98.2 nM
Cc1c(Oc2cnc(C(=O)N[C@@H]3CCC[C@@H]3O)cn2)ccc2c1B(O)OC2 (relative stereo)	181 nM	292 nM
CC[C@H](NC(=O)c1cnc(Oc2ccc3c(c2C)B(O)OC3)cn1)C(C)(C)O	829 nM	279 nM
Cc1c(Oc2cnc(C(=O)N(CCO)CCO)cn2)ccc2c1B(O)OC2	184 nM	328 nM
COCCNC(=O)c1cnc(Oc2ccc3c(c2C)B(O)OC3)cn1	644 nM	788 nM
Cc1c(Oc2cnc(C(=O)N[C@@H](CO)CCC(F)(F)F)cn2)ccc2c1B(O)OC2	480 nM	230 nM
